# ChEMBL document CHEMBL4406859, “Antitumor and antiviral activities of 4-substituted 1,2,3-triazolyl-2,3-dibenzyl-L-ascorbic acid derivatives” (Eur J Med Chem, 2019)
# Active and inactive are the calls of the source. No cut-off for these calls is given here.
# Legend:
# Sindbis virus = experiment: Antiviral activity against Sindbis virus infected in vero cells assessed as reduction in virus-induced cytopathogenicity incubated for 7 days by microscopic analysis; assay type: functional, organism-based
# Reovirus sp. = experiment: Antiviral activity against Reovirus infected in vero cells assessed as reduction in virus-induced cytopathogenicity incubated for 7 days by microscopic analysis; assay type: functional, organism-based
# Influenza B virus [1] = experiment: Antiviral activity against Influenza B virus (B/Ned/537/05) infected in dog MDCK cells assessed as reduction in virus-induced cytopathogenicity incubated for 7 days by MTS assay; assay type: functional, organism-based
# Influenza A virus H3N2 [2] = experiment: Antiviral activity against Influenza A virus (A/HK/7/87(H3N2)) infected in dog MDCK cells assessed as reduction in virus-induced cytopathogenicity incubated for 7 days by microscopic analysis; assay type: functional, organism-based; details: A/Hong Kong/7/1987(H3N2)
# Influenza A virus [3] = experiment: Antiviral activity against Influenza A virus (A/Ned/378/05(H1N1)) infected in dog MDCK cells assessed as reduction in virus-induced cytopathogenicity incubated for 7 days by microscopic analysis; assay type: functional, organism-based
# Cytomegalovirus [4] = experiment: Antiviral activity against Cytomegalovirus AD169 infected in human HELF cells assessed as reduction in virus-induced cytopathogenicity incubated for 7 days by Giemsa staining based microscopic analysis; assay type: functional, organism-based; details: Human betaherpesvirus 5, AD169, HELF, 168 h
# Outline: (§1)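 Confluent HEL fibroblasts infected with CMV (Davis or AD-169) at 100 PFU/well for 2 h. Residual virus removed, then medium with graded compound concentrations added (duplicate). Incubated 7 days at 37 °C. Cytopathogenicity scored microscopically after ethanol fixation and Giemsa staining. EC50 read from plots of % cytopathogenicity versus concentration.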
# Human alphaherpesvirus 3 [5] = experiment: Antiviral activity against thymidine kinase deficient Varicella zoster virus infected in human HELF cells assessed as reduction in virus-induced cytopathogenicity incubated for 7 days by Giemsa staining based microscopic analysis; assay type: functional, organism-based; details: Human alphaherpesvirus 3, HELF, 168 h
# Coxsackievirus B4 = experiment: Antiviral activity against Human coxsackievirus B4 infected in vero cells assessed as reduction in virus-induced cytopathogenicity incubated for 7 days by microscopic analysis; assay type: functional, organism-based
# Human alphaherpesvirus 2 = experiment: Antiviral activity against Herpes simplex virus 2 G infected in human HELF cells assessed as reduction in virus-induced cytopathogenicity incubated for 7 days by microscopic analysis; assay type: functional, organism-based
# Human coronavirus 229E = experiment: Antiviral activity against Human coronavirus 229E infected in human HELF cells assessed as reduction in virus-induced cytopathogenicity incubated for 7 days by microscopic analysis; assay type: functional, organism-based
# MCF7 = experiment: Antiproliferative activity against human MCF7 cells assessed as reduction in cell viability incubated for 72 hrs by MTT assay; assay type: functional, cell-based; details: MCF7, 72 h
# Outline: (§2)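 Cells (ATCC) grown in DMEM with 10 FBS, penicillin/streptomycin, 2 mM glutamine, 37 °C, 5 CO2. 5000 cells/well seeded; after 24 h, freshly prepared dilutions at five concentrations (0.01–100 μM) added for 72 h. MTT read-out; absorbance converted to percentage growth by NIH formulas. Two experiments in quadruplicate; IC50 by linear regression.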
# Influenza A virus [6] = experiment: Antiviral activity against Influenza A virus (A/Ned/378/05(H1N1)) infected in dog MDCK cells assessed as reduction in virus-induced cytopathogenicity incubated for 7 days by MTS assay; assay type: functional, organism-based
# Human alphaherpesvirus 3 [7] = experiment: Antiviral activity against thymidine kinase positive Varicella zoster virus infected in human HELF cells assessed as reduction in virus-induced cytopathogenicity incubated for 7 days by Giemsa staining based microscopic analysis; assay type: functional, organism-based; details: Human alphaherpesvirus 3, HELF, 168 h
# Human alphaherpesvirus 1 [8] = experiment: Antiviral activity against Herpes simplex virus 1 KOS infected in human HELF cells assessed as reduction in virus-induced cytopathogenicity incubated for 7 days by microscopic analysis; assay type: functional, organism-based; details: strain KOS
# Influenza A virus H3N2 [9] = experiment: Antiviral activity against Influenza A virus (A/HK/7/87(H3N2)) infected in dog MDCK cells assessed as reduction in virus-induced cytopathogenicity incubated for 7 days by MTS assay; assay type: functional, organism-based; details: A/Hong Kong/7/1987(H3N2)
# HCT-116 = experiment: Antiproliferative activity against human HCT116cells assessed as reduction in cell viability incubated for 72 hrs by MTT assay; assay type: functional, cell-based; details: HCT-116, 72 h; outline: as §2
# SW-620 = experiment: Antiproliferative activity against human SW620 cells assessed as reduction in cell viability incubated for 72 hrs by MTT assay; assay type: functional, cell-based; details: SW-620, 72 h; outline: as §2
# [10] = Cytotoxicity against human HELF cells assessed as minimum cytotoxic concentration by observing alteration in cell morphology incubated for 3 days by microscopic analysis; assay type: cell-based; details: HELF cells
# Outline: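 Read-out is the minimum cytotoxic concentration (MCC): the lowest compound concentration giving a microscopically detectable change in cell morphology. Measured on confluent human embryonic lung (HEL) fibroblast cultures exposed to a range of compound concentrations.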
# [11] = Cytotoxicity against human HELF cells assessed as reduction in cell viability incubated for 3 days by coulter counter method; assay type: cell-based; details: 72 h
# Outline: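 HEL cells seeded at 5 x 10^3/well and allowed to proliferate 24 h, then exposed to graded compound concentrations for 3 days at 37 °C. Cell number counted with a Coulter counter.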
# Human adenovirus 2 = experiment: Antiviral activity against Human adenovirus 2 infected in human HELF cells assessed as reduction in virus-induced cytopathogenicity incubated for 7 days by microscopic analysis; assay type: functional, organism-based
# HepG2 = experiment: Antiproliferative activity against human HepG2 cells assessed as reduction in cell viability incubated for 72 hrs by MTT assay; assay type: functional, cell-based; details: HepG2, 72 h; outline: as §2
# HeLa = experiment: Antiproliferative activity against human HeLa cells assessed as reduction in cell viability incubated for 72 hrs by MTT assay; assay type: functional, cell-based; outline: as §2
# HFF = experiment: Cytotoxicity against human HFF cells assessed as reduction in cell viability incubated for 72 hrs by MTT assay; assay type: cell-based; outline: as §2
# Human alphaherpesvirus 1 [12] = experiment: Antiviral activity against Herpes simplex virus 1 TK-KOS-ACV infected in human HELF cells assessed as reduction in virus-induced cytopathogenicity incubated for 7 days by microscopic analysis; assay type: functional, organism-based
# A549 = experiment: Antiproliferative activity against human A549 cells assessed as reduction in cell viability incubated for 72 hrs by MTT assay; assay type: functional, cell-based; details: A549, 72 h; outline: as §2
# CFPAC-1 = experiment: Antiproliferative activity against human CFPAC-1 cells assessed as reduction in cell viability incubated for 72 hrs by MTT assay; assay type: functional, cell-based; details: Homo sapiens, CFPAC-1, 72 h; read-out: IC50; outline: as §2
# Cytomegalovirus [13] = experiment: Antiviral activity against Cytomegalovirus Davis infected in human HELF cells assessed as reduction in virus-induced cytopathogenicity incubated for 7 days by Giemsa staining based microscopic analysis; assay type: functional, organism-based; details: Human betaherpesvirus 5, Davis, 168 h; outline: as §1
# Influenza B virus [14] = experiment: Antiviral activity against Influenza B virus (B/Ned/537/05) infected in dog MDCK cells assessed as reduction in virus-induced cytopathogenicity incubated for 7 days by microscopic analysis; assay type: functional, organism-based
SMILES,Activity (Sindbis virus),Activity (Reovirus sp.),Activity (Influenza B virus [1]),Activity (Influenza A virus H3N2 [2]),Activity (Influenza A virus [3]),EC50 (Cytomegalovirus [4]),EC50 (Human alphaherpesvirus 3 [5]),Activity (Coxsackievirus B4),Activity (Human alphaherpesvirus 2),Activity (Human coronavirus 229E),IC50 (MCF7),Activity (Influenza A virus [6]),EC50 (Human alphaherpesvirus 3 [7]),Activity (Human alphaherpesvirus 1 [8]),Activity (Influenza A virus H3N2 [9]),IC50 (HCT-116),IC50 (SW-620),MCC at 72 h [10],CC50 [11],Activity (Human adenovirus 2),other results
COc1ccc(-c2cn(C/C=C3\OC(=O)C(OCc4ccccc4)=C3OCc3ccccc3)nn2)cc1,inactive,inactive,inactive,inactive,inactive,20 µM,> 100 µM,inactive,inactive,inactive,39.1 µM,inactive,> 100 µM,inactive,inactive,> 100 µM,> 100 µM,> 100 µM,> 100 µM,inactive,IC50 (HepG2): > 100 µM; IC50 (HeLa): > 100 µM; IC50 (HFF): > 100 µM; Activity (Human alphaherpesvirus 1 [12]): inactive; IC50 (A549): > 100 µM; IC50 (CFPAC-1): > 100 µM; EC50 (Cytomegalovirus [13]): 5.74 µM; Activity (Influenza B virus [14]): inactive
O=C1O/C(=C\Cn2cc(-c3cccc(O)c3)nn2)C(OCc2ccccc2)=C1OCc1ccccc1,inactive,inactive,inactive,inactive,inactive,9.36 µM,14.7 µM,inactive,inactive,inactive,27.8 µM,inactive,11.6 µM,inactive,inactive,63.6 µM,69.8 µM,100 µM,11.1 µM,inactive,IC50 (HepG2): 61.7 µM; IC50 (HeLa): 74.8 µM; IC50 (HFF): 42.6 µM; Activity (Human alphaherpesvirus 1 [12]): inactive; IC50 (A549): 23.3 µM; IC50 (CFPAC-1): 33.7 µM; EC50 (Cytomegalovirus [13]): 8.94 µM; Activity (Influenza B virus [14]): inactive
